How the values were obtained:
Acetylcholinesterase = target: T1, Acetylcholinesterase (Rattus norvegicus, UniProt P37136); test: Inhibitory concentration against rat brain acetylcholinesterase AChE
T1 sequence (P37136 whole entry): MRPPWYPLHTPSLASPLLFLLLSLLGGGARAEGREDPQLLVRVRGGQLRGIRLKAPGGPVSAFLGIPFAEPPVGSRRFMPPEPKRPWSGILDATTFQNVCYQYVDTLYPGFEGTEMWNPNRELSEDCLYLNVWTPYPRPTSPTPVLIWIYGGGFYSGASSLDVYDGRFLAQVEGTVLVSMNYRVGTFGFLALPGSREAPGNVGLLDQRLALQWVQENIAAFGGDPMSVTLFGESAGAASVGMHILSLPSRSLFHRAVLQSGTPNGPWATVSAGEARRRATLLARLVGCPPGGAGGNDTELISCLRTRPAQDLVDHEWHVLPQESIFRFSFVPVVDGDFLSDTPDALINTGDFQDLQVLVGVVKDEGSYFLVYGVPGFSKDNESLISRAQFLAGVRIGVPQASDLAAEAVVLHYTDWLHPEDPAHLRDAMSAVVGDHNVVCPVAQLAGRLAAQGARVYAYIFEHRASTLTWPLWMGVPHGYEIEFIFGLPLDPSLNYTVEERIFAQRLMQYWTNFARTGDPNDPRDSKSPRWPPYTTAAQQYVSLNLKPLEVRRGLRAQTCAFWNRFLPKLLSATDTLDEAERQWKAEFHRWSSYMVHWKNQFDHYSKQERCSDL
Method in brief: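 Adult Wistar rat cerebral cortex, stored frozen, homogenized 1:200 w/v in 25 mM phosphate pH 7.4, warmed 37 °C 5 min, spun 50000g 15 min at 4 °C; pellet resuspended as AChE-enriched fraction. Compound in PBS pH 7.4 with tritiated ACh (final 0.4 mM), 15 min at 37 °C; stopped with chloroacetic acid/NaCl/NaOH; ³H-acetate extracted into isoamyl alcohol/toluene, scintillation counted.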

[1] = target: Cholinesterases; ACHE & BCHE (Homo sapiens) (UniProt P06276+P22303); test: It is the ratio of IC50 for butyrl cholinesterase (BuChE ) to that of acetylcholinesterase (AChE); assay type: protein assay
Chain of Cholinesterases; ACHE & BCHE (Homo sapiens) (P06276 whole entry, looked up): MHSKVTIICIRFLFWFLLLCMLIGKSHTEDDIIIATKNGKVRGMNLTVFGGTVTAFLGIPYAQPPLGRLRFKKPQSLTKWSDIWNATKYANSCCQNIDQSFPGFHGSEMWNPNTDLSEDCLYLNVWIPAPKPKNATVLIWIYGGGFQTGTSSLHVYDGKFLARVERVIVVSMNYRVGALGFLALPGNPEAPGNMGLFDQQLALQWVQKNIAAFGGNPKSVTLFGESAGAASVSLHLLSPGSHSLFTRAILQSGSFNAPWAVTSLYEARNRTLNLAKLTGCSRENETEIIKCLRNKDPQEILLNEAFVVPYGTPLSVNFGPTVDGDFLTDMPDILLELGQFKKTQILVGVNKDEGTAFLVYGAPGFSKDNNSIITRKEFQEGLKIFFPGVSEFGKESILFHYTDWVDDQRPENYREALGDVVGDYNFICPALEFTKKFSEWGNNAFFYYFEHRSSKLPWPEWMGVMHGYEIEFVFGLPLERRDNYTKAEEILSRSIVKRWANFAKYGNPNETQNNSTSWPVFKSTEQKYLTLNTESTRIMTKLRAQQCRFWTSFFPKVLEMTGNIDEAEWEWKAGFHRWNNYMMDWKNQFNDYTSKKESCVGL
Chain of Cholinesterases; ACHE & BCHE (Homo sapiens) (P22303 whole entry, looked up): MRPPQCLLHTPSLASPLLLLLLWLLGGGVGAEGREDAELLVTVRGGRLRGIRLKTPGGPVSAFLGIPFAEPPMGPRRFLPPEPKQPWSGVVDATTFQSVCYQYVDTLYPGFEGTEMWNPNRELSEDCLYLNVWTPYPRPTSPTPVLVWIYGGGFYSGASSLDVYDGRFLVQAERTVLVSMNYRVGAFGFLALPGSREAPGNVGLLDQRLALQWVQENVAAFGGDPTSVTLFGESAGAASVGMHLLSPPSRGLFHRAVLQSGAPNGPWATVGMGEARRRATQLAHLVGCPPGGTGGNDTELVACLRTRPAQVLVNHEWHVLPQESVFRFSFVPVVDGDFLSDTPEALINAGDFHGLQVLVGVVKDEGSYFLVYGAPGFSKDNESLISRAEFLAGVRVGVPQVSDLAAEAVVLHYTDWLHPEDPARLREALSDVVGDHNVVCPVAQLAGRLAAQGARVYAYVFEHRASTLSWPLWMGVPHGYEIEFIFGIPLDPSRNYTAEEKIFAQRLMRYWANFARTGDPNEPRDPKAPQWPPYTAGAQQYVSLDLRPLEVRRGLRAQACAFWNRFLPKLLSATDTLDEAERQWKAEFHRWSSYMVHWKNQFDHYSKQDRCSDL
Method in brief: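 Ellman method, 0.1 M phosphate pH 8.0, 340 µM DTNB. AChE: human erythrocyte 0.035 unit/mL, 550 µM acetylthiocholine. BuChE: human serum 0.035 unit/mL, 550 µM butyrylthiocholine.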

SMILES | IC50 (Acetylcholinesterase) | Ratio [1]
CCCCNC(=O)Oc1cccc(CN(C)CCCOc2ccc3c(=O)c4cccnc4oc3c2)c1 | 70 nM | 2.7
CNC(=O)Oc1cccc(CN(C)CCCCCOc2ccc3c(=O)c4ccccc4oc3c2)c1 | > 100 nM | 101
CNC(=O)Oc1cccc(CN(C)CCCOc2ccc3ccc(=O)oc3c2)c1 | 1.5 nM | 0.6
CCCCCCCNC(=O)Oc1cccc(CN(C)CCCOc2ccc3ccc(=O)oc3c2)c1 | 2 nM | 5
CN(CCCOc1ccc2c(=O)c3ccccc3oc2c1)Cc1cccc(OC(=O)Nc2ccccc2)c1 | > 1000 nM | 71.4
CNC(=O)Oc1cccc(CN(C)CCCOc2ccc3c(=O)cc(-c4ccccc4)oc3c2)c1 | 0.6 nM | 8.2

Source: ChEMBL document CHEMBL1131132, “Acetylcholinesterase inhibitors: synthesis and structure-activity relationships of omega-[N-methyl-N-(3-alkylcarbamoyloxyphenyl)- methyl]aminoalkoxyheteroaryl derivatives” (J Med Chem, 1998)
